Data published in ChEMBL document CHEMBL3124885, “Discovery of 7-tetrahydropyran-2-yl chromans: β-site amyloid precursor protein cleaving enzyme 1 (BACE1) inhibitors that reduce amyloid β-protein (Aβ) in the central nervous system” (J Med Chem, 2014).

Assay: Ratio of unbound drug level in brain to plasma in Hartley guinea pig at 60 mg/kg, po measured at 12 hrs
Type: ADME, organism-based, Cavia porcellus
Design: dose 60 mg/kg, route oral
Details: brain and plasma (unbound), read-out: K(p,uu,brain)
Procedure, shortened: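 Male Hartley guinea pigs given single oral doses of 30, 60 or 100 mg/kg in 1% CMC/0.5% Tween/5 mM citrate in H₂O, 6–8 animals per cohort. Plasma, brain and CSF sampled at 1–12 h; free brain to free plasma ratio computed.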

Kp uu at 12 h: > 3.7
SMILES: CN1C(=O)[C@]2(N=C1N)c1cc(-c3cccnc3F)ccc1O[C@H]1CCOC[C@@H]12
